Screening data deposited in PubChem by The Scripps Research Institute Molecular Screening Center.
Only some compounds are listed: those with a hit (about 2.3% of all), similar ones and a draw of the others.
V1R ag counter: counter-screen for oxytocin receptor agonists: human V1a receptor agonists; P37288; CHO-V1R cells, Fluo-8 calcium fluorescence, agonist mode; 0% DMSO, 100% 3 nM vasopressin; activation, % at 3 µM; 320,000 tested, 0.25% active;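 active = activation above the mean activation of all tested compounds plus 3 SD, per screening run, cut at about 20% in these data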;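 also: signal is peak over basal fluorescence ratio across a 100 second FLIPR read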
OXTR ag: activates the human oxytocin receptor. CHO-OTR cells, Fluo-8 calcium fluorescence; normalized: DMSO 0%, oxytocin 100%. 320,000 tested, 0.32% active. activation, % at 3 µM. P30559;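 active = activation above the mean of all tested compounds plus 3 SD, cutoff set per screening run, cut at about 20% in these data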;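 also: peak over basal fluorescence ratio from a 100 s FLIPR kinetic read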
TAAR1 antagonist: antagonists of human TAAR1 | CHO RD-HGA16 TAAR1, Fluo-8 calcium fluorescence, antagonist | inhibition, % at 3 µM | 360,000 tested, 1.5% active | AID 624466;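 active = inhibition above a per-plate cutoff, the mean inhibition of test compounds on that plate plus 3 SD, cut at about 49% in these data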;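 also: 0% = DMSO plus EC80 beta-PEA response and 100% = DMSO alone without agonist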
Target sequence (Q96RJ0 whole entry, looked up): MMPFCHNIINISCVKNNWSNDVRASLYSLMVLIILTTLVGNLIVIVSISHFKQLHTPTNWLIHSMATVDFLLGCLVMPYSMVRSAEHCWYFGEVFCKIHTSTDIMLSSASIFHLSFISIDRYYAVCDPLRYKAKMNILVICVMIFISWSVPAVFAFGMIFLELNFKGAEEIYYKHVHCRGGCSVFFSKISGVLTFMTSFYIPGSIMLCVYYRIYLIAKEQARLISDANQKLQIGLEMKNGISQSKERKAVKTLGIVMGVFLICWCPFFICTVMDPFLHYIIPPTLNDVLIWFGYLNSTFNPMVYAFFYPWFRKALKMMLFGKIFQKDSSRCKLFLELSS
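Assay system: CHO-derived RD-HGA16 cells stably expressing human TAAR1 plus Gα16. Timing: 140 s kinetic read after compound, 140 s after agonist. Technique: kinetic Fluo-8 calcium fluorescence measurement. Measure: % inhibition of agonist calcium response.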
OXTR potentiator: potentiators of human oxytocin receptor | 320,000 tested, 0.061% active | P30559 | activation, % at 3 µM | AID 2445 | CHO-OTR cells, Fluo-8 calcium fluorescence, potentiator mode; 0% = oxytocin EC15, 100% = EC100;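 active = activation above that plate's cutoff, the mean activation of tested compounds plus 3 SD, cut at about 6.6% in these data, passing the limit was not always enough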;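 also: 100% uses oxytocin at 75 nM as the full agonist control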
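Material: human OTR in CHO cells. Compound: 3.0 µM, one dose. Timing: compound 6 min at room temperature before oxytocin, 100 s read. Evaluation: % activation of max/min ratio relative to oxytocin controls. Replication: single well per compound, singlicate. Signal: Fluo-8 calcium dye fluorescence.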
TAAR1 ag: agonists of human TAAR1; Q96RJ0; CHO RD-HGA16 TAAR1, Fluo-8 calcium fluorescence; vehicle wells 0%, saturating PEA agonist 100%; activation, % at 3 µM; 360,000 tested, 0.99% active; AID 624467;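 active = activation above the mean activation of all test compounds in the run plus 3 SD, cut at about 38% in these data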
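Test system: RD-HGA16 (CHO) cells co-expressing Gα16 and hTAAR1 / Benchmarks: DMSO vehicle as 0%, PEA at EC100 as 100% / Repeats: no replicates (n 1) / Measure: % activation from peak over basal fluorescence ratio, DMSO-to-PEA scaled / Timing: 17-24 h plating, Fluo-8 75 min 37 °C, 30 min RT / Technique: kinetic Fluo-8 calcium fluorescence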
* = called active by the depositor; . = not tested or not shown.

SMILES | V1R ag counter | OXTR ag | TAAR1 antagonist | OXTR potentiator | TAAR1 ag
CCOC(=O)[C@@H]1[C@H]2COc3ccc(Br)cc3[C@@H]2N2C(=O)N(c3cccc(C)c3)C(=O)[C@]12C | 0 | -1 | -8 | -8 | 0
Nc1cc(Cl)c2nonc2c1[N+](=O)[O-] | -2 | -2 | 12 | -5 | -2
CC1=NCCc2c1[nH]c1cc(O)ccc21 | 30* | 43* | -1 | -12 | 26
NC(Cc1ccc(F)cc1)c1csc(Nc2ccccn2)n1 (stereo unspecified) | . | . | 8 | . | 40*
N#CC(C#N)=NNc1ccc(-n2ccc(C(F)(F)F)n2)cc1 | 14 | 24* | 9 | -21 | 6
COC(=O)C(O)(c1ccc(NC(=S)NC(=O)c2ccc(Cl)cc2Cl)c(C)c1)C(F)(F)F (stereo unspecified) | 22* | 29* | 72* | -14 | 34
Cc1nc2nc(SCC(=O)N3CCC4(CC3)OCCO4)nn2c(C)c1Cc1ccccc1 | 2 | 0 | -2 | -3 | 15
O=C(O)COc1ccc(Cl)cc1Cl | 0 | 0 | -8 | -4 | 1
Cc1cccc(C)c1-n1nnnc1C(CCc1ccccc1)N1CCC(n2c(=O)[nH]c3ccccc32)CC1 (stereo unspecified) | . | . | 16 | . | 4
COC(=O)C1=C(c2ccc(C(C)=O)cc2)C[C@@H]2CC[C@H]1N2C(=O)NC1CC1 | 1 | 2 | -5 | 0 | 11
Cc1ccc(C)c(NP(=O)(Oc2ccccc2)Oc2ccccc2)c1 | 3 | 3 | 80* | -5 | 8
COc1cccc(C(c2nnnn2Cc2ccccc2)N2CCC3(CC2)C(=O)NCN3c2ccccc2)c1OC (stereo unspecified) | . | . | 54* | . | 8
Cc1ccc(S(=O)(=O)NP(=O)(Oc2ccccc2)Oc2ccccc2)cc1 | -1 | 1 | -12 | 5 | 7
CCCCNC(C)Cc1ccccc1 (stereo unspecified) | 1 | 1 | 2 | -9 | 1
CC(=O)OC1C(=O)OCC23CCC4(C)OC4C2OC2CC(OC(=O)C=CC=CC(=O)OCCC1C)C3(C)C21CO1 (stereo unspecified) | . | . | 65* | . | 12
CC(=NCCc1ccccc1)c1c(O)n(C)c(=O)n(C)c1=O | 3 | -1 | -26 | -5 | 43*
CCC(=NCCc1c[nH]c2ccccc12)c1c(O)n(C)c(=O)n(C)c1=O | 10 | 19 | 50* | -6 | 13
COc1ccc2c3c([nH]c2c1)C(C)=NCC3 | 1 | 0 | -10 | -5 | 1
Cc1cc(C)cc(-n2c(C)cc(/C=C3\C(=O)NC(=O)N(C)C3=O)c2C)c1 | 0 | -1 | -16 | -8 | 38*
CN1CCN(c2ccc([N+](=O)[O-])c(N)c2)CC1 | 2 | 0 | 7 | -5 | 3
CCN(CC)CCC(=O)O[C@H]1CC[C@]2(C)C3CC[C@@]4(C)C(CC[C@]4(C)O)C3CC[C@H]2C1 (stereo partly specified) | 12 | 18 | 60* | -9 | 43*
NC(Cc1ccc(Cl)cc1)c1csc(Nc2ccccn2)n1 (stereo unspecified) | . | . | 29 | . | 44*
CSCCC(c1nnnn1-c1ccc2c(c1)OCCO2)N1CCC2(CC1)C(=O)NCN2c1ccccc1 (stereo unspecified) | . | . | 54* | . | 17
CCOP(=O)(OCC)c1ccc(OP(=O)(c2cccc([N+](=O)[O-])c2)c2cccc([N+](=O)[O-])c2)cc1 | 1 | -1 | -17 | -2 | 5
COc1ccc(C(c2nnnn2Cc2ccccc2)N2CCC3(CC2)C(=O)NCN3c2ccccc2)cc1 (stereo unspecified) | . | . | 4 | . | 3
SMILES | V1R ag counter | OXTR ag | TAAR1 antagonist | OXTR potentiator | TAAR1 ag
CCN(CC)c1ccc(/C=C2\C(=O)NC(=S)N(C)C2=O)o1 | 23* | 22* | -5 | -4 | 18
COc1ccccc1N1CCN(C2CCCN(C(=O)COc3ccccc3Cl)C2)CC1 (stereo unspecified) | . | . | -4 | . | 1
COC(=O)C1=C(c2ccc(C(C)=O)cc2)C[C@@H]2CC[C@H]1N2C(=O)NCc1ccc(C(F)(F)F)cc1 | 33* | 45* | . | -10 | .
COc1nc(C)nc(NC(=O)NS(=O)(=O)c2ccccc2Cl)n1 | 1 | 0 | -13 | -1 | 1
CCOC(=O)c1ccc(N=C(c2ccccc2)c2c(O)n(C)c(=O)n(C)c2=O)cc1 | 0 | 0 | -18 | -8 | 3
C[C@]12CC[C@H](O)CC1=CCC1C2CC[C@]2(C)C(=O)[C@H](Br)CC12 (stereo partly specified) | 7 | 6 | 59* | -9 | 12
O=c1[nH]c(=O)n(C2CCCCC2)c(O)c1/C=C/C=Nc1ccccc1 | 17 | 11 | 43 | -3 | 39*
C[C@]12CC[C@H](O)CC1=CC[C@@H]1[C@@H]2CC[C@]2(C)C(=O)CC[C@@H]12 | 1 | -1 | -21 | -9 | 7
COc1ccc(-n2c(O)c(/C=C/C=Nc3ccccc3)c(=O)[nH]c2=O)cc1 | 43* | 80* | 33 | -15 | 63*
C#C[C@]1(O)CCC2C3C(CC[C@@]21C)[C@@]1(C)CC[C@@H](O)CC1=C[C@H]3O (stereo partly specified) | 0 | 1 | 4 | -1 | 0
COC(=O)C1=C(c2ccc(F)cc2OCc2ccccc2)C[C@@H]2CC[C@H]1N2C(=O)NCc1ccc(Br)cc1 | 3 | 2 | 51* | -4 | 12
COc1ccc(-n2nnnc2C(CCSC)N2CCC(n3c(=O)[nH]c4ccccc43)CC2)cc1 (stereo unspecified) | . | . | 55* | . | 14
COC(=O)C(O)(c1ccc(NC(=S)NC(=O)c2ccc(Cl)cc2Cl)cc1)C(F)(F)F (stereo unspecified) | 18 | 19 | 54* | -11 | 48*
CCn1cc(CN2CCCC(C(=O)c3cccc(OC)c3)C2)c(C)n1 (stereo unspecified) | 1 | 0 | 0 | -5 | 5
C#C[C@]1(O)CCC2C3C(=O)C=C4C=CCC[C@]4(C)C3CC[C@@]21C (stereo partly specified) | . | . | 49* | . | 14
CCOC(=O)[C@]12Cc3c(cc(OC)c(OC)c3OC)[C@H]1N(C)C(=O)c1cc(OC)ccc12 | . | . | 8 | . | 2
Cc1cc(/C=C2\C(=O)NC(=O)N(c3cccc(F)c3)C2=O)c(C)n1-c1cc(C(=O)O)cc(C(=O)O)c1 | 1 | 0 | -16 | -2 | 12
